From ChEMBL document CHEMBL4152256, “Structure-activity relationship of new antimalarial 1-aryl-3-susbtituted propanol derivatives: Synthesis, preliminary toxicity profiling, parasite life cycle stage studies, target exploration, and targeted delivery” (Eur J Med Chem, 2018)

Columns and labels:
[1] = Genotoxicity in Salmonella typhimurium TA1535 harboring pSK1002 assessed as umu gene induction at 0.063 mg/ml in absence of Sprague-Dawley rat liver S9 fraction after by SOS/umu assay relative to control; type: toxicity, organism-based; settings: salmonella enterica subsp. enterica serovar typhimurium, read-out: FC
[2] = Genotoxicity in Salmonella typhimurium TA1535 harboring pSK1002 assessed as survival at 0.125 mg/ml in presence of Sprague-Dawley rat liver S9 fraction after by SOS/umu assay relative to control; type: toxicity, organism-based; settings: salmonella enterica subsp. enterica serovar typhimurium, read-out: Survival
[3] = Genotoxicity in Salmonella typhimurium TA1535 harboring pSK1002 assessed as umu gene induction at 0.004 mg/ml in presence of Sprague-Dawley rat liver S9 fraction after by SOS/umu assay relative to control; type: toxicity, organism-based; settings: salmonella enterica subsp. enterica serovar typhimurium, read-out: FC
[4] = Genotoxicity in Salmonella typhimurium TA1535 harboring pSK1002 assessed as umu gene induction at 0.125 mg/ml in presence of Sprague-Dawley rat liver S9 fraction after by SOS/umu assay relative to control; type: toxicity, organism-based; settings: salmonella enterica subsp. enterica serovar typhimurium, read-out: FC
[5] = Genotoxicity in Salmonella typhimurium TA1535 harboring pSK1002 assessed as survival at 0.002 mg/ml in presence of Sprague-Dawley rat liver S9 fraction after by SOS/umu assay relative to control; type: toxicity, organism-based; settings: salmonella enterica subsp. enterica serovar typhimurium, read-out: Survival
[6] = Genotoxicity in Salmonella typhimurium TA1535 harboring pSK1002 assessed as survival at 0.004 mg/ml in presence of Sprague-Dawley rat liver S9 fraction after by SOS/umu assay relative to control; type: toxicity, organism-based; settings: salmonella enterica subsp. enterica serovar typhimurium, read-out: Survival
[7] = Genotoxicity in Salmonella typhimurium TA1535 harboring pSK1002 assessed as survival at 0.016 mg/ml in presence of Sprague-Dawley rat liver S9 fraction after by SOS/umu assay relative to control; type: toxicity, organism-based; settings: salmonella enterica subsp. enterica serovar typhimurium, read-out: Survival
[8] = Genotoxicity in Salmonella typhimurium TA1535 harboring pSK1002 assessed as umu gene induction at 0.016 mg/ml in presence of Sprague-Dawley rat liver S9 fraction after by SOS/umu assay relative to control; type: toxicity, organism-based; settings: salmonella enterica subsp. enterica serovar typhimurium, read-out: FC
[9] = Genotoxicity in Salmonella typhimurium TA1535 harboring pSK1002 assessed as umu gene induction at 0.031 mg/ml in presence of Sprague-Dawley rat liver S9 fraction after by SOS/umu assay relative to control; type: toxicity, organism-based; settings: salmonella enterica subsp. enterica serovar typhimurium, read-out: FC
[10] = Genotoxicity in Salmonella typhimurium TA1535 harboring pSK1002 assessed as umu gene induction at 0.001 mg/ml in absence of Sprague-Dawley rat liver S9 fraction after by SOS/umu assay relative to control; type: toxicity, organism-based; settings: salmonella enterica subsp. enterica serovar typhimurium, read-out: FC
[11] = Genotoxicity in Salmonella typhimurium TA1535 harboring pSK1002 assessed as umu gene induction at 0.004 mg/ml in absence of Sprague-Dawley rat liver S9 fraction after by SOS/umu assay relative to control; type: toxicity, organism-based; settings: salmonella enterica subsp. enterica serovar typhimurium, read-out: FC
[12] = Genotoxicity in Salmonella typhimurium TA1535 harboring pSK1002 assessed as umu gene induction at 0.016 mg/ml in absence of Sprague-Dawley rat liver S9 fraction after by SOS/umu assay relative to control; type: toxicity, organism-based; settings: salmonella enterica subsp. enterica serovar typhimurium, read-out: FC
[13] = Genotoxicity in Salmonella typhimurium TA1535 harboring pSK1002 assessed as umu gene induction at 0.002 mg/ml in presence of Sprague-Dawley rat liver S9 fraction after by SOS/umu assay relative to control; type: toxicity, organism-based; settings: salmonella enterica subsp. enterica serovar typhimurium, read-out: FC
[14] = Genotoxicity in Salmonella typhimurium TA1535 harboring pSK1002 assessed as umu gene induction at 0.002 mg/ml in absence of Sprague-Dawley rat liver S9 fraction after by SOS/umu assay relative to control; type: toxicity, organism-based; settings: salmonella enterica subsp. enterica serovar typhimurium, read-out: FC
[15] = Genotoxicity in Salmonella typhimurium TA1535 harboring pSK1002 assessed as umu gene induction at 0.008 mg/ml in presence of Sprague-Dawley rat liver S9 fraction after by SOS/umu assay relative to control; type: toxicity, organism-based; settings: salmonella enterica subsp. enterica serovar typhimurium, read-out: FC
Plasmodium falciparum [16] = assay: Antiplasmodial activity against chloroquine-sensitive Plasmodium falciparum 3D7 by [3H]-hypoxanthine incorporation assay; type: functional, organism-based
In short: (§1)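 Blood-stage P. falciparum 3D7 and FCR-3 were tested by a modified [3H]-hypoxanthine incorporation assay. Chloroquine was the reference in all runs.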

[17] = Genotoxicity in Salmonella typhimurium TA1535 harboring pSK1002 assessed as survival at 0.002 mg/ml in absence of Sprague-Dawley rat liver S9 fraction after by SOS/umu assay relative to control; type: toxicity, organism-based; settings: salmonella enterica subsp. enterica serovar typhimurium, read-out: Survival
[18] = Genotoxicity in Salmonella typhimurium TA1535 harboring pSK1002 assessed as umu gene induction at 0.031 mg/ml in absence of Sprague-Dawley rat liver S9 fraction after by SOS/umu assay relative to control; type: toxicity, organism-based; settings: salmonella enterica subsp. enterica serovar typhimurium, read-out: FC
[19] = Genotoxicity in Salmonella typhimurium TA1535 harboring pSK1002 assessed as umu gene induction at 0.008 mg/ml in absence of Sprague-Dawley rat liver S9 fraction after by SOS/umu assay relative to control; type: toxicity, organism-based; settings: salmonella enterica subsp. enterica serovar typhimurium, read-out: FC
[20] = Genotoxicity in Salmonella typhimurium TA1535 harboring pSK1002 assessed as survival at 0.063 mg/ml in absence of Sprague-Dawley rat liver S9 fraction after by SOS/umu assay relative to control; type: toxicity, organism-based; settings: salmonella enterica subsp. enterica serovar typhimurium, read-out: Survival
Plasmodium falciparum [21] = assay: Antiplasmodial activity against multidrug-resistant Plasmodium falciparum FCR-3 by [3H]-hypoxanthine incorporation assay; type: functional, organism-based, FCR-3/Gambia; in short: as §1
[22] = Genotoxicity in Salmonella typhimurium TA1535 harboring pSK1002 assessed as survival at 0.001 mg/ml in presence of Sprague-Dawley rat liver S9 fraction after by SOS/umu assay relative to control; type: toxicity, organism-based; settings: salmonella enterica subsp. enterica serovar typhimurium, read-out: Survival
[23] = Cytotoxicity against human HepG2A16 cells by MTT assay; type: cell-based
In short: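 MTT viability assay on HepG2-A16 cells, giving CC50 values.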

[24] = Genotoxicity in Salmonella typhimurium TA1535 harboring pSK1002 assessed as umu gene induction at 0.125 mg/ml in absence of Sprague-Dawley rat liver S9 fraction after by SOS/umu assay relative to control; type: toxicity, organism-based; settings: salmonella enterica subsp. enterica serovar typhimurium, read-out: FC
[25] = Genotoxicity in Salmonella typhimurium TA1535 harboring pSK1002 assessed as survival at 0.016 mg/ml in absence of Sprague-Dawley rat liver S9 fraction after by SOS/umu assay relative to control; type: toxicity, organism-based; settings: salmonella enterica subsp. enterica serovar typhimurium, read-out: Survival
[26] = Genotoxicity in Salmonella typhimurium TA1535 harboring pSK1002 assessed as umu gene induction at 0.001 mg/ml in presence of Sprague-Dawley rat liver S9 fraction after by SOS/umu assay relative to control; type: toxicity, organism-based; settings: salmonella enterica subsp. enterica serovar typhimurium, read-out: FC
[27] = Genotoxicity in Salmonella typhimurium TA1535 harboring pSK1002 assessed as survival at 0.008 mg/ml in presence of Sprague-Dawley rat liver S9 fraction after by SOS/umu assay relative to control; type: toxicity, organism-based; settings: salmonella enterica subsp. enterica serovar typhimurium, read-out: Survival
[28] = Genotoxicity in Salmonella typhimurium TA1535 harboring pSK1002 assessed as umu gene induction at 0.063 mg/ml in presence of Sprague-Dawley rat liver S9 fraction after by SOS/umu assay relative to control; type: toxicity, organism-based; settings: salmonella enterica subsp. enterica serovar typhimurium, read-out: FC
[29] = Selectivity index, ratio of CC50 for human HepG2A16 cells by MTT assay to IC50 for multidrug-resistant Plasmodium falciparum FCR-3; type: toxicity; settings: for selectivity ratio: HepG2A16 cells, read-out: Ratio CC50/IC50
In short: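 HepG2-A16 human hepatoma cells were tested by MTT viability assay to give CC50. Blood-stage activity was measured against the multidrug-resistant P. falciparum FCR-3 strain by [3H]-hypoxanthine incorporation to give IC50. SI = CC50 HepG2 / FCR-3 IC50.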

[30] = Plasmodium falciparum, FCR-3/Gambia, 3 h

SMILES	fold induction at 0.063 mg/ml [1]	viability at 0.125 mg/ml [2]	fold induction at 0.004 mg/ml [3]	fold induction at 0.125 mg/ml [4]	viability at 0.002 mg/ml [5]	viability at 0.004 mg/ml [6]	viability at 0.016 mg/ml [7]	fold induction at 0.016 mg/ml [8]	fold induction at 0.031 mg/ml [9]	fold induction at 0.001 mg/ml [10]	fold induction at 0.004 mg/ml [11]	fold induction at 0.016 mg/ml [12]	fold induction at 0.002 mg/ml [13]	fold induction at 0.002 mg/ml [14]	fold induction at 0.008 mg/ml [15]	viability at 0.002 mg/ml [17]	fold induction at 0.031 mg/ml [18]	fold induction at 0.008 mg/ml [19]	viability at 0.063 mg/ml [20]	viability at 0.001 mg/ml [22]	other results
N#Cc1ccc(N2CCC(NCCC(O)c3ccc(F)c4ccccc34)CC2)c(C(F)(F)F)c1 (stereo in doubt; 72)	0.3	91%	0.7	0.2	136%	136%	36.3%	0.6	0.6	1	0.9	0.8	1	1.3	1.3	110%	0.7	0.8	54.7%	121%	IC50 (Plasmodium falciparum [16]): 0.13 µM; IC50 (Plasmodium falciparum [21]): 0.08 µM; CC50 [23]: 6.22 µM; fold induction at 0.125 mg/ml [24]: 0.2; viability at 0.016 mg/ml [25]: 28.3%; fold induction at 0.001 mg/ml [26]: 0.8; viability at 0.008 mg/ml [27]: 52.9%; fold induction at 0.063 mg/ml [28]: 0.2; Ratio CC50/IC50 [29]: 78
OC(CCN1CCN(C(c2ccccc2)c2ccccc2)CC1)c1ccc(F)c(F)c1 (stereo unspecified)	4	117%	0.9	0.7	92.2%	87.6%	94.9%	0.8	0.8	0.6	1	2	0.8	0.9	0.8	104%	1.9	1.2	28%	98.5%	IC50 (Plasmodium falciparum [16]; Plasmodium falciparum, 3D7): 0.38 µM; IC50 (Plasmodium falciparum [21]; [30]): 0.37 µM; CC50 ([23]; HepG2A16 cells): 54.3 µM; fold induction at 0.125 mg/ml [24]: 1.4; viability at 0.016 mg/ml [25]: 36.7%; fold induction at 0.001 mg/ml [26]: 0.6; viability at 0.008 mg/ml [27]: 101%; fold induction at 0.063 mg/ml [28]: 0.8; selectivity ratio [29]: 147
N#Cc1ccc(C(O)CCN2CC=C(c3ccc(F)cc3)CC2)cc1 (stereo unspecified)	1.2	108%	0.8	1	97.8%	122%	126%	0.9	0.8	0.9	0.9	1.1	1.1	0.9	1	103%	1.2	1.1	82.3%	104%	IC50 (Plasmodium falciparum [16]; Plasmodium falciparum, 3D7): 8.48 µM; IC50 (Plasmodium falciparum [21]; [30]): 1.33 µM; CC50 ([23]; HepG2A16 cells): 82.4 µM; fold induction at 0.125 mg/ml [24]: 1.1; viability at 0.016 mg/ml [25]: 85.1%; fold induction at 0.001 mg/ml [26]: 1.1; viability at 0.008 mg/ml [27]: 108%; fold induction at 0.063 mg/ml [28]: 1.1; selectivity ratio [29]: 62
COc1ccccc1N1CCN(CCC(O)c2ccc(F)cc2)CC1 (stereo in doubt; 66)	0.9	89.8%	1	1	80.7%	93.1%	82.8%	1.1	0.9	1.1	1.1	1	1.2	1	1	114%	1	1	108%	91.6%	IC50 (Plasmodium falciparum [16]): 7.31 µM; IC50 (Plasmodium falciparum [21]): 0.19 µM; CC50 [23]: 19.5 µM; fold induction at 0.125 mg/ml [24]: 0.9; viability at 0.016 mg/ml [25]: 108%; fold induction at 0.001 mg/ml [26]: 1.3; viability at 0.008 mg/ml [27]: 88.2%; fold induction at 0.063 mg/ml [28]: 0.9; Ratio CC50/IC50 [29]: 103
